IC50, Activity and inhibition data for three compounds are collected here from ChEMBL document CHEMBL2396631, “(+)-Altholactone exhibits broad spectrum immune modulating activity by inhibiting the activation of pro-inflammatory cytokines in RAW 264.7 cell lines” (Bioorg Med Chem, 2013).

A short description of data set [1]: Inhibition of LPS-induced NF-kappaB activation in mouse RAW264.7 cells after 18 hrs by luciferase assay. It counts as cell-based. The settings on record: RAW264.7, 18 h. Put shortly:
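RAW264.7 cells stably carrying an NF-κB luciferase reporter plated at 5 × 10⁴ per well and allowed 24 h recovery. Then treated with compound plus LPS 100 ng/mL for 18 h. Lysates read after adding luciferase assay reagent. IC50 given as mean ± SE, n = 3.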

For data set [2], the system named is RAW264.7. Kind of data set: Cytotoxicity against mouse RAW264.7 cells after 18 hrs by MTT assay. Type of data set: cell-based. The settings on record: RAW264.7, 18 h. Put shortly:
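Murine macrophage RAW264.7 cells exposed to compound about 18 h, tested at 6.25–100 µM from DMSO stock. MTT added for 2 h, formazan dissolved in DMSO and read at 570 nm. IC50 given as mean ± SE, n = 3.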
In general terms: Tetrazolium dyes change colour on reduction, which living cells bring about.

The next data set concerns PC-3. The data set can be described thus: Cytotoxicity against human PC3 cells up to 100 uM after 20 hrs by MTT assay. Type of data set: cell-based. The settings on record: pc-3, 20 h. Put shortly:
(§1)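 Non-tumorigenic MCF-10A and tumorigenic MCF-7, MDA-MB-231, PC3 and LNCaP cells grown in 96-well plates in their own growth media. Treated with 6.25, 12.5, 25, 50 or 100 µM compound from DMSO stock for 20 h, then MTT added for 2 h. Formazan dissolved in DMSO and absorbance read at 570 nm.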

The test system of the next data set is LNCaP. Kind of data set: Cytotoxicity against human LNCAP cells up to 100 uM after 20 hrs by MTT assay. Type of data set: cell-based. Put shortly: as §1
The next data set deals with MCF7. Kind of data set: Cytotoxicity against human MCF7 cells up to 100 uM after 20 hrs by MTT assay. It counts as cell-based. The settings on record: mcf7, 20 h. The method in brief: as §1
The next data set concerns MDA-MB-231. The data set can be described thus: Cytotoxicity against human MDA-MB-231 cells up to 100 uM after 20 hrs by MTT assay. Type of data set: cell-based. The conditions noted are these: mda-mb-231, 20 h. Put shortly: as §1
The next data set deals with MCF-10A. The data set can be described thus: Cytotoxicity against human MCF10A cells up to 100 uM after 20 hrs by MTT assay. It counts as cell-based. The method in brief: as §1
Data set [3] concerns RAW264.7. Kind of data set: Antiinflammatory activity in mouse RAW264.7 cells assessed as reduction of LPS-induced IFN-beta mRNA expression by quantitative real-time PCR analysis. It counts as functional, cell-based. The method in brief: (§2)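 Cells treated with compound (0.7–12.5 µM) plus LPS 100 ng/mL. Total RNA analysed by SYBR Green real-time qPCR, with each gene normalised to GAPDH. Mean ± SD of three independent experiments; one-way ANOVA, p < 0.05 taken as significant.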

Data set [4] relates to RAW264.7. Kind of data set: Antiinflammatory activity in mouse RAW264.7 cells assessed as reduction of LPS-induced IL-6 mRNA expression by quantitative real-time PCR analysis. Type of data set: functional, cell-based. Put shortly:
as §2
On the technique in general: In qPCR the cycle at which signal appears reflects the starting amount.

Data set [5] relates to RAW264.7. The data set can be described thus: Antiinflammatory activity in mouse RAW264.7 cells assessed as reduction of LPS-induced G-CSF mRNA expression by quantitative real-time PCR analysis. It counts as functional, cell-based. The method in brief: as §2
Data set [6] relates to RAW264.7. Kind of data set: Antiinflammatory activity in mouse RAW264.7 cells assessed as reduction of LPS-induced MCP1 mRNA expression by quantitative real-time PCR analysis. It counts as functional, cell-based. The method in brief: as §2
Data set [7] deals with RAW264.7. Kind of data set: Antiinflammatory activity in mouse RAW264.7 cells assessed as reduction of LPS-induced IL-1beta mRNA expression by quantitative real-time PCR analysis. It counts as functional, cell-based. Put shortly: as §2
Data set [8] relates to RAW264.7. The data set can be described thus: Antiinflammatory activity in mouse RAW264.7 cells assessed as reduction of LPS-induced IP-10 mRNA expression by quantitative real-time PCR analysis. It counts as functional, cell-based. Put shortly: as §2
The subject of data set [9] is RAW264.7. Kind of data set: Antiinflammatory activity in mouse RAW264.7 cells assessed as reduction of LPS-induced COX2 mRNA expression by quantitative real-time PCR analysis. Type of data set: functional, cell-based. Put shortly:
as §2

Data set [10] concerns RAW264.7. The data set can be described thus: Antiinflammatory activity in mouse RAW264.7 cells assessed as reduction of LPS-induced iNOS mRNA expression by quantitative real-time PCR analysis. Type of data set: functional, cell-based. The method in brief: as §2
Data set [11] deals with RAW264.7. The data set can be described thus: Antiinflammatory activity in mouse RAW264.7 cells assessed as reduction of LPS-induced COX2 expression at 5 uM after 4 hrs by Western blot analysis. It counts as functional, cell-based. The method in brief: (§3)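 Near-confluent cells treated with rising compound concentrations (1.5–12.0 µM) plus LPS for 4 h at 37 °C. Lysed directly in SDS loading buffer, sonicated, heated, run on 4–15% gels, then transferred. Probed for phospho-IκBα, IκBα, iNOS and COX-2, with β-actin as the loading reference; HRP secondaries used.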
In general terms: In western blotting, separated proteins are transferred to a membrane and probed.

Data set [12] deals with RAW264.7. The data set can be described thus: Antiinflammatory activity in mouse RAW264.7 cells assessed as reduction of LPS-induced iNOS expression at 5 uM after 4 hrs by Western blot analysis. Type of data set: functional, cell-based. Put shortly: as §3
Data set [13] concerns RAW264.7. The data set can be described thus: Inhibition of LPS-induced NF-kappaB activation in mouse RAW264.7 cells assessed as reduction of IkappaBalpha phosphorylation at 1.5 to 12 uM after 4 hrs by Western blot analysis. Type of data set: cell-based. Put shortly: as §3
Data set [14] deals with RAW264.7. Kind of data set: Antiinflammatory activity in mouse RAW264.7 cells assessed as inhibition of LPS-induced nitric oxide production after 24 hrs by Griess assay. It counts as functional, cell-based. The settings on record: RAW264.7, 24 h. Put shortly: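 Cells plated in RPMI1640, 24 h at 37 °C; medium changed, then compound plus E. coli 055:B5 LPS added. Supernatant mixed with Griess reagent (sulfanilamide/naphthylethylenediamine in H3PO4), 30 min at room temperature in the dark. IC50 given as mean ± SE, n = 3.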

Active and inactive are the calls of the source. No cut-off for these calls is given here.

What is called IC50 is the concentration that inhibits the measured activity by half. On to `CC(=O)O[C@H]1[C@@H]2OC(=O)C=C[C@@H]2O[C@@H]1c1ccccc1` [(+)-3-O-ACETYLALTHOLACTONE], for which the IC50 was determined as 34.3 µM in [1] and 36.1 µM in the data set on RAW264.7 [2].
On to `O=C1C=C[C@@H]2O[C@H](c3ccccc3)[C@@H](O)[C@@H]2O1` [ALTHOLACTONE], for which the Activity entry with PC-3, with LNCaP, in the data set with MCF7, with MDA-MB-231 and with MCF-10A was “Non-toxic” each time. For the same compound, the IC50 was determined as 0.8 µM with RAW264.7 [3]; 0.9 µM with RAW264.7 [4]; 4 µM with RAW264.7 [5]; 4 µM in the data set on RAW264.7 [6]; 3 µM with RAW264.7 [7]; 5 µM in the data set on RAW264.7 [8]. Also, the concentration for half-maximal inhibition (IC50) is 3 µM in the data set on RAW264.7 [9]; 2 µM in the data set on RAW264.7 [10]; 6.7 µM in [1]; 0.8 µM in the data set with RAW264.7 [14]; 43.4 µM in the data set on RAW264.7 [2]. Further, the inhibition entry in the data set on RAW264.7 [11], in the data set on RAW264.7 [12] and in the data set with RAW264.7 [13] was “Active” in each case.
Take `O=C1C=CC[C@H](/C=C/c2ccccc2)O1` [GONIOTHALAMIN]: the IC50 in [1] was 27.4 µM; in the data set with RAW264.7 [2] it was 34.2 µM.
